This is an account of results in ChEMBL document CHEMBL5325511, “Discovery of N-(4-(Aminomethyl)phenyl)-5-methylpyrimidin-2-amine Derivatives as Potent and Selective JAK2 Inhibitors” (ACS Med Chem Lett, 2023).

The structures appear in SMILES notation.

In series [1] the target is Non-receptor tyrosine-protein kinase TYK2 (Homo sapiens, UniProt P29597). Kind of series: Inhibition of TYK2 (unknown origin) in presence of Mg/ATP mixture by [gamma p33]-ATP based radiometric assay.
Series [2] in a line: Half life in Sprague-Dawley rat at 5 mg/kg, po measured upto 24 hrs by LC-MS/MS analysis. It is filed as ADME, organism-based. The settings on record: in vivo. The gist of the method:
(§1)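 Sprague–Dawley rats, n = 5, dosed at 5 mg/kg as a solution in 2% ethanol and 1% Tween 80, pH 5.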

Series [3] has as its target T1, Tyrosine-protein kinase JAK3 (Homo sapiens, UniProt P52333).
T1 sequence (P52333 whole entry): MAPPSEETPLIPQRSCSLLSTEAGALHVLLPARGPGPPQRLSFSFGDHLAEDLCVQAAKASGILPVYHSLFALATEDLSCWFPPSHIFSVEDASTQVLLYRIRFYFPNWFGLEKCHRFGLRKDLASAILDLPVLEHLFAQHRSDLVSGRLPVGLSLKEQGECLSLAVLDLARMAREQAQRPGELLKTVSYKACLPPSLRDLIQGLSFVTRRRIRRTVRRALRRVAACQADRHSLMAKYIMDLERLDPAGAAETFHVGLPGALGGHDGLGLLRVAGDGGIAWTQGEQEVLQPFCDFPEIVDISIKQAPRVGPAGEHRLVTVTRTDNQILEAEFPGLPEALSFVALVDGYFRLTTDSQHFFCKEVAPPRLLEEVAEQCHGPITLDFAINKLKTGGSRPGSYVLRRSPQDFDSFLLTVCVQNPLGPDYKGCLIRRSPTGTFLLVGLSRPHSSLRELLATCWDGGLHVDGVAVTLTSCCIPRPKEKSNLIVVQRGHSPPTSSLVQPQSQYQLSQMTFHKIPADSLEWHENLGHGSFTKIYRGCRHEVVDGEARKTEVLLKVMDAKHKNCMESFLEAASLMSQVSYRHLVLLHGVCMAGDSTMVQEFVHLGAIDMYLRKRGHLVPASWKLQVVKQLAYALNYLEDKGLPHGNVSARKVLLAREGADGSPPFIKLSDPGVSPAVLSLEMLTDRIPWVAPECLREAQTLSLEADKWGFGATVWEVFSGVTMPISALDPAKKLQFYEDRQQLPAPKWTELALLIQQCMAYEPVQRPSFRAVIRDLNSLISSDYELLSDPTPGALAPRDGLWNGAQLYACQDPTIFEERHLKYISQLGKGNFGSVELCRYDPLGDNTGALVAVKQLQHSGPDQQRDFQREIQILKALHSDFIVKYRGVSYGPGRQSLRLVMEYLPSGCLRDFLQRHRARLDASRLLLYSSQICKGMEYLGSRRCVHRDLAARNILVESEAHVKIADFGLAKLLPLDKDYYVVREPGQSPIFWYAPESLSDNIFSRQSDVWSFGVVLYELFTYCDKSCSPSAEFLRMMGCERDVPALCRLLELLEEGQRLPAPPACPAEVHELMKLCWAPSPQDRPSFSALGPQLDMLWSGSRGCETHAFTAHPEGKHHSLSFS
Put plainly: Inhibition of JAK3 (unknown origin) in presence of Mg/ATP mixture by [gamma p33]-ATP based radiometric assay.

Series [4] in a line: Selectivity ratio of IC50 for TYK2 (unknown origin) to IC50 for JAK2 (unknown origin).
Series [5] is described as follows: Cmax in Sprague-Dawley rat at 5 mg/kg, po measured upto 24 hrs by LC-MS/MS analysis. The settings on record: in vivo. It is filed as ADME, organism-based. More on the design: dose 5 mg/kg, time < 24 hrs, route po. The gist of the method: as §1
For series [6], the target named is T2, Receptor-type tyrosine-protein kinase FLT3 (Homo sapiens, UniProt P36888).
T2 sequence (P36888 whole entry): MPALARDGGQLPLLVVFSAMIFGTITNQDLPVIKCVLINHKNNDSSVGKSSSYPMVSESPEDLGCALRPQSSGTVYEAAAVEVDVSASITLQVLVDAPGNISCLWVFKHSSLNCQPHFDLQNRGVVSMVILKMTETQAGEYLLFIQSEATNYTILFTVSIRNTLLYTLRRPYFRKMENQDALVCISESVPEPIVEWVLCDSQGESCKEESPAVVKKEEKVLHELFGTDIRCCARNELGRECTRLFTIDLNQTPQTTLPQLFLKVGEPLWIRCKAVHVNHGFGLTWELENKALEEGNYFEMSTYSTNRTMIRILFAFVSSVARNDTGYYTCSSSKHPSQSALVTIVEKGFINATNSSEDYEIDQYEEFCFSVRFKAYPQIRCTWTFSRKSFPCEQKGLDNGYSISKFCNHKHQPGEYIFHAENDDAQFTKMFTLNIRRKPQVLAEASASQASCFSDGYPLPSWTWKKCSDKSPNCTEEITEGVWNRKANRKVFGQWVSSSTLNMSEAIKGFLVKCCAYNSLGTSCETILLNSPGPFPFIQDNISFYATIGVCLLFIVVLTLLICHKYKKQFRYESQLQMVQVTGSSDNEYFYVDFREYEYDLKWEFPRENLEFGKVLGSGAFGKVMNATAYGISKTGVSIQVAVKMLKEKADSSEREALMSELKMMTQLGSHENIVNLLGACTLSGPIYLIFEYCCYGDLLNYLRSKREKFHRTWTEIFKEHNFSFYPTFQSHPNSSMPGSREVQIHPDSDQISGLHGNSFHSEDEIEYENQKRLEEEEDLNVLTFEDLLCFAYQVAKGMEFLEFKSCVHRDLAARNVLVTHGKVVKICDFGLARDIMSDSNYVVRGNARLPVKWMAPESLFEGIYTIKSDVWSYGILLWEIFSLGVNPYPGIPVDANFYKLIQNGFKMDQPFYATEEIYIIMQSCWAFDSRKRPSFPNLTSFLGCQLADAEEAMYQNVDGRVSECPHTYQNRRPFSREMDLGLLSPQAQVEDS
Kind of series: Inhibition of FLT3 in human MOLM-13 cells. It is filed as cell-based. The gist of the method:
(§2)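 Cell proliferation assay. IC50 is the concentration that inhibits proliferation by 50%, taken from dose–response curves. Mean ± SEM of at least three independent experiments.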

Series [7] can be described thus: Oral bioavailability in Sprague-Dawley rat at 5 mg/kg measured upto 24 hrs by LC-MS/MS analysis. It counts as ADME, organism-based. The settings on record: in vivo. The gist of the method: (§3)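 Sprague–Dawley rats, n = 5 per group, dosed at 5 mg/kg as a solution in 2% ethanol and 1% Tween 80, pH 5.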
For series [8], the target named is T2, Receptor-type tyrosine-protein kinase FLT3. Put plainly: Inhibition of FLT3 (unknown origin) in presence of Mg/ATP mixture by [gamma p33]-ATP based radiometric assay. The gist of the method:
(§4)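 IC50 values determined by Eurofins Discovery.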

The nature of series [9]: Selectivity ratio of IC50 for JAK3 (unknown origin) to IC50 for JAK2 (unknown origin).
Series [10] deals with Tyrosine-protein kinase JAK2 (Homo sapiens, UniProt O60674, V617F). Put plainly: Inhibition of JAK2 V617F mutant in human SET2 cells. It is filed as cell-based. The gist of the method:
as §2

Series [11] addresses T3, Tyrosine-protein kinase JAK2 (Homo sapiens, UniProt O60674). Kind of series: Inhibition of JAK2 (unknown origin) in presence of Mg/ATP mixture by [gamma p33]-ATP based radiometric assay. The gist of the method: as §4
Series [12] is described as follows: Selectivity ratio of IC50 for FLT3 (unknown origin) to IC50 for JAK2 (unknown origin).
In series [13] the target is Tyrosine-protein kinase JAK1 (Homo sapiens, UniProt P23458). Put plainly: Inhibition of JAK1 (unknown origin) in presence of Mg/ATP mixture by [gamma p33]-ATP based radiometric assay. In outline: as §4
Series [14] deals with Tyrosine-protein kinase JAK2 (Mus musculus, UniProt Q62120, V617F). Kind of series: Inhibition of JAK2 V617F mutant in mouse BaF3 cells. It counts as cell-based. The gist of the method:
as §2

Series [15] can be described thus: AUC(0 to t) in Sprague-Dawley rat at 5 mg/kg, po measured upto 24 hrs by LC-MS/MS analysis. It is filed as ADME, organism-based. On the set-up: time < 24 hrs, dose 5 mg/kg, route po. The settings on record: in vivo. The gist of the method:
as §1

Series [16] deals with T3, Tyrosine-protein kinase JAK2. Kind of series: Inhibition of human JAK2 JH1 expressed in baculovirus infected Sf9 cells assessed as residual activity at 100 nM relative to control.
Series [17] can be described thus: Metabolic stability in human liver microsomes assessed as half life. It counts as ADME, Microsome. On the technique in general: Liver microsomes are a subcellular fraction often used to study metabolism.
A short description of series [18]: Clearance in Sprague-Dawley rat at 5 mg/kg, po measured upto 24 hrs by LC-MS/MS analysis. It is filed as ADME, organism-based. The settings on record: in vivo. In outline:
as §1

A short description of series [19]: Tmax in Sprague-Dawley rat at 5 mg/kg, po measured upto 24 hrs by LC-MS/MS analysis. It counts as ADME, organism-based. The settings on record: in vivo. The gist of the method: as §3

T3 sequence (O60674 whole entry): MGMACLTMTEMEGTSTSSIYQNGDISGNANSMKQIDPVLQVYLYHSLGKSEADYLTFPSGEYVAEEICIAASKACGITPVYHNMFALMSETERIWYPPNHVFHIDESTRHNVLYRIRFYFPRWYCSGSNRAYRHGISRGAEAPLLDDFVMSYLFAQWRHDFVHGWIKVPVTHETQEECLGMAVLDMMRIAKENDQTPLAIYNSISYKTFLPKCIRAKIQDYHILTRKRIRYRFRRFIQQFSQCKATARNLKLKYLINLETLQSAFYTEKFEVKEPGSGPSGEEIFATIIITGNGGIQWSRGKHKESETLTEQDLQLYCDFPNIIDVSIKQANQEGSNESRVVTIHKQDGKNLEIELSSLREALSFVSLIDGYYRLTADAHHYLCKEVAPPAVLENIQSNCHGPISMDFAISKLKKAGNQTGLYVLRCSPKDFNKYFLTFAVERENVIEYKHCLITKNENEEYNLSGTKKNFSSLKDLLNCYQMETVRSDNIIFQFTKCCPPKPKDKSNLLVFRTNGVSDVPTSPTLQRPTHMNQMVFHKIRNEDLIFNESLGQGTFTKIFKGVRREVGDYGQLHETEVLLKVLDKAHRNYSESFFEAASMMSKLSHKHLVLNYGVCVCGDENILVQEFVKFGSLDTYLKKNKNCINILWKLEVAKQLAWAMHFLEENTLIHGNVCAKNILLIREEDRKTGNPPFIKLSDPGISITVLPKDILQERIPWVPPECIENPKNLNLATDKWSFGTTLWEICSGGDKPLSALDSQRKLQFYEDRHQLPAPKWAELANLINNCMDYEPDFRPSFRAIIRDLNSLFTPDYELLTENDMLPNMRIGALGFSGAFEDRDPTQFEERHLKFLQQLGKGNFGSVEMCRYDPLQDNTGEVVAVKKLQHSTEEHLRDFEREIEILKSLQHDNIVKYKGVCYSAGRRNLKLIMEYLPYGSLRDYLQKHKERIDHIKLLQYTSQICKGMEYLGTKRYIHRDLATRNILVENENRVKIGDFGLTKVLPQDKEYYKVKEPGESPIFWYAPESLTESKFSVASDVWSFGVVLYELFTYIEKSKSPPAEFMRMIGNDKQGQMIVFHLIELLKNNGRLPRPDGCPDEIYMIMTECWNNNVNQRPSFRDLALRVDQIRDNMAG
Sequence of Tyrosine-protein kinase JAK2 (Homo sapiens, UniProt O60674, V617F) (O60674 whole entry V617F): as the sequence (O60674 whole entry) above, with V617F counted along it
Sequence of Tyrosine-protein kinase JAK1 (P23458 whole entry): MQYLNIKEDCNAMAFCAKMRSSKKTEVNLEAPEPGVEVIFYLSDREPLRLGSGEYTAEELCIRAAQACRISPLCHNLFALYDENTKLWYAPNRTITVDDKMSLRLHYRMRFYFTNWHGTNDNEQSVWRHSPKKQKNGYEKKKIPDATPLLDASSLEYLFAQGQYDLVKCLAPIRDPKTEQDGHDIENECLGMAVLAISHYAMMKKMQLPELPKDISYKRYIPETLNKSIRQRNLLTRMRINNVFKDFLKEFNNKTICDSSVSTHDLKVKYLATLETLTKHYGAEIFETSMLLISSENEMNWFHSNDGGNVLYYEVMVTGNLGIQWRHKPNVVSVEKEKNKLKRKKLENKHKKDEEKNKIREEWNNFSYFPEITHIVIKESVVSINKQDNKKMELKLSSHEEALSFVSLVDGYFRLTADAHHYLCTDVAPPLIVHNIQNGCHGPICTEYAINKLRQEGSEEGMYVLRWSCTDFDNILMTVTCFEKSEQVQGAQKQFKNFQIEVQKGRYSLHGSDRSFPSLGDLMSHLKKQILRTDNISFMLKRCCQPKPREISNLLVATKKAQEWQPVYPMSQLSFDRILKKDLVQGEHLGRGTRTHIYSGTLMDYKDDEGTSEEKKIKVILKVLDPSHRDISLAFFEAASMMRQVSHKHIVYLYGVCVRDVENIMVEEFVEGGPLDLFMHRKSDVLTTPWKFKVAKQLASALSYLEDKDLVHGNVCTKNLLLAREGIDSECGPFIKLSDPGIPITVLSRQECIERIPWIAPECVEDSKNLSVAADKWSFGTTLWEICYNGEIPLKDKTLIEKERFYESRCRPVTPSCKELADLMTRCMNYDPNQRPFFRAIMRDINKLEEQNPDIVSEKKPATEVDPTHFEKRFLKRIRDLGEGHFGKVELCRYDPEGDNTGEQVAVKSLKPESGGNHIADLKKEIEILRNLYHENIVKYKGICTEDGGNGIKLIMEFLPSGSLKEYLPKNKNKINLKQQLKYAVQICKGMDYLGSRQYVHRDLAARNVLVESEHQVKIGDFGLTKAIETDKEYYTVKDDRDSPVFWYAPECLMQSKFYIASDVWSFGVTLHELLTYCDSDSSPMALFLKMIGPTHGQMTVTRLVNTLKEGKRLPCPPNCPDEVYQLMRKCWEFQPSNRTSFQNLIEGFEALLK
Sequence of Non-receptor tyrosine-protein kinase TYK2 (P29597 whole entry): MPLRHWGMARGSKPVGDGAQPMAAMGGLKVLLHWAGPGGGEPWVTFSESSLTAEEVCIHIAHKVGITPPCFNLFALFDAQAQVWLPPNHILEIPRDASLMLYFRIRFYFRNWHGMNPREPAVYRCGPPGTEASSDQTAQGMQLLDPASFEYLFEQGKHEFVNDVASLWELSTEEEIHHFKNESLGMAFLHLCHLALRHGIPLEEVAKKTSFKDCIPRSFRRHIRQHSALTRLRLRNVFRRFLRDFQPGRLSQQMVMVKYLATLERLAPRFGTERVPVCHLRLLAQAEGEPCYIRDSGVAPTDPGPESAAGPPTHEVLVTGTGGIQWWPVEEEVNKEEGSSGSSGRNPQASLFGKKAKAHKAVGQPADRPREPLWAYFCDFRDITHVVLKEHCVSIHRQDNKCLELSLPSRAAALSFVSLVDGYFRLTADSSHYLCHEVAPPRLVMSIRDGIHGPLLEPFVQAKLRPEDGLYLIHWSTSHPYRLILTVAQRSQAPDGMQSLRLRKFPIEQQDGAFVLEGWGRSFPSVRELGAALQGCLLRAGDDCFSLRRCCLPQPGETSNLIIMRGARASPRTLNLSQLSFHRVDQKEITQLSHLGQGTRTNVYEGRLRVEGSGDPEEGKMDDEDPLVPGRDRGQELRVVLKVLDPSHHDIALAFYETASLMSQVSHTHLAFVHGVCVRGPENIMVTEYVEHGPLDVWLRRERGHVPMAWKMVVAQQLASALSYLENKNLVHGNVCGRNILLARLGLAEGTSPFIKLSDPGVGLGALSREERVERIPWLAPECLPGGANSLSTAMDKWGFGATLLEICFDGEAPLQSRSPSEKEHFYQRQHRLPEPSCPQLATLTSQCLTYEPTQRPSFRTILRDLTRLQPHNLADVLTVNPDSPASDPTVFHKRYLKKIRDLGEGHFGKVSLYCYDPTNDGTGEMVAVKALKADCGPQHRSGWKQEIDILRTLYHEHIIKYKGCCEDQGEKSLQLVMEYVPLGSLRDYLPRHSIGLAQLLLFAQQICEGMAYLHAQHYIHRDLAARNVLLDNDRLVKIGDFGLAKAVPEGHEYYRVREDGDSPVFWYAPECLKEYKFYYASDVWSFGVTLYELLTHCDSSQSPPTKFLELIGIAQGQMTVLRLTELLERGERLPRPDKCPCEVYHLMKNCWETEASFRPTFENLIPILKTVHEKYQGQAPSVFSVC
Sequence of Tyrosine-protein kinase JAK2 (Mus musculus, UniProt Q62120, V617F) (Q62120 as listed by the source V617F): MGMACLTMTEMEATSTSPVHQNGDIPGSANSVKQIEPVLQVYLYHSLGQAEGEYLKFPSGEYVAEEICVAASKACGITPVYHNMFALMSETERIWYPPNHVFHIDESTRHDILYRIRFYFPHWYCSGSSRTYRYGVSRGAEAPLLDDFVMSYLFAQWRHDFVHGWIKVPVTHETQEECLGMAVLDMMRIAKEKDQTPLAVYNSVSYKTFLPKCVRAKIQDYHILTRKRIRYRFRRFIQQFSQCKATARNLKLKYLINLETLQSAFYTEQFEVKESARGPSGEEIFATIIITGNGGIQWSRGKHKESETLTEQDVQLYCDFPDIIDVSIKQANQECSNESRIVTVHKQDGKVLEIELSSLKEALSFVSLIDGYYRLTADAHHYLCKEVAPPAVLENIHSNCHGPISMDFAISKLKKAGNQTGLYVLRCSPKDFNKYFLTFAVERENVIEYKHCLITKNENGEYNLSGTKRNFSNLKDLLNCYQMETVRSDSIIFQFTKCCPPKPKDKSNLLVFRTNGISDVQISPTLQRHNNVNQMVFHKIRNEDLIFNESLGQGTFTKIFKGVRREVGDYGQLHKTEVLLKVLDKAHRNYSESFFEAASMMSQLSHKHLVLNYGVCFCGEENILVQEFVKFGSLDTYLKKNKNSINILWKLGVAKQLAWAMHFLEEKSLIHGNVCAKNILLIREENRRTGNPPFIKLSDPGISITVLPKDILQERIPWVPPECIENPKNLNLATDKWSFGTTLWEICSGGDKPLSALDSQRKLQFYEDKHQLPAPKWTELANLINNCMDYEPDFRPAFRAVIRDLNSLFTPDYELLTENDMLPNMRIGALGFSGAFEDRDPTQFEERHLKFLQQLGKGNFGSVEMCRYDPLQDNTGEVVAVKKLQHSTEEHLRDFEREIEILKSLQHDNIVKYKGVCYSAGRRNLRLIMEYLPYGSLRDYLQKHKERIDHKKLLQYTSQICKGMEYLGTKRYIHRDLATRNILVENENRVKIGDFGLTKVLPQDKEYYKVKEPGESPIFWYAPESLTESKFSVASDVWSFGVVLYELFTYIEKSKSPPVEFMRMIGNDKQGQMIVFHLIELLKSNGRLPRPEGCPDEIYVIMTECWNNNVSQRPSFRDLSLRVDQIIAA

Broadly, the IC50 is the midpoint of a concentration-inhibition curve. The Cmax is the maximum level reached in the sampled fluid or tissue. What is called bioavailability is dose-corrected exposure relative to a reference, in per cent. The low end stands for poor availability, the high end for good availability. Usually half-life stands for the time in which the quantity being followed falls by half. As a reminder, the Tmax is the time from dosing to the highest level. For `Cc1cnc(Nc2ccc(CNS(=O)(=O)C3CC3)cc2)nc1-c1cnn(C(C)C)c1`, the IC50 in [1] amounted to 204 nM; in series [3], 265 nM; in series [6], 1250 nM; in series [8] it was 297 nM; in [10], 109 nM; in series [11], 5 nM. The concentration for half-maximal inhibition (IC50) was 178 nM in series [13] and 53.3 nM in series [14]. For the same compound, the t1/2 in [2] (po, 5 mg/kg, 24 h) is 3.5 h. In addition, the Ratio IC50 in series [4] amounted to 40.8; in series [9], 53; in series [12], 59.4. In series [5] (24 h), the Cmax turned out to be 89.3 ng/mL. Moreover, in [7], the bioavailability came to 40.5%. This compound also yielded an AUCt in series [15] of 2011.6 ng·h/mL. In addition, the Activity in [16] was determined as 1%. Besides, in [17], the half-life is above 2 h. In addition, in series [18], the CL was 355 mL/min/kg. In addition, the Tmax in [19] (po, 5 mg/kg, 24 h) came out at 1.6 h.

For the compound `CCS(=O)(=O)NCc1ccc(Nc2ncc(C)c(-c3cnn(C(C)C)c3)n2)cc1`, the IC50 in series [1] turned out to be 192 nM; in series [3], 287 nM; in series [6] it was 1510 nM; in [8], 412 nM; in series [10], 212 nM; in series [11], 6 nM. In addition, the half-maximal inhibitory concentration (IC50) in series [13] was determined as 142 nM; in series [14] it was 69.2 nM. In addition, the half-life in [2] (Sprague-Dawley) was 6.3 h; in series [17], above 2 h. The Ratio IC50 in series [4] stood at 32; in series [9], 47.8; in series [12], 68.7. The Cmax in series [5] (Sprague-Dawley, read-out: Cmax) came out at 77.8 ng/mL. The compound further yielded a bioavailability in [7] of 35.7%. This compound came in with an AUCt in series [15] of 1556.8 ng·h/mL. Also, the Activity in [16] turned out to be 0%. This compound also displayed a CL in series [18] of 340 mL/min/kg. In addition, in series [19] (Sprague-Dawley, read-out: Tmax), the Tmax is 1 h.
